How the values were obtained:
[1] = target: Beta-2 adrenergic receptor (Homo sapiens, UniProt P07550); experiment: Agonist activity at recombinant human beta2 adrenergic receptor expressed in CHO cells assessed as accumulation of cyclic AMP after 30 mins; assay type: cell-based
[2] = system: Rattus norvegicus; experiment: Cardiotoxicity in Sprague-Dawley rat assessed as decrease in heart beat rate at 3 mg/kg, iv after 30 mins (reference value: 4.5 +/- 0.8%); assay type: toxicity, organism-based; set-up: scale not given: the % may be the effect or the level left; details: in vivo, 0.5 h
[3] = AUC in Sprague-Dawley rat at 5 mg/kg, po by LC-MS/MS analysis; assay type: ADME, organism-based; details: in vivo
How it was run: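 Male Sprague-Dawley rats (n = 2 or 3) dosed orally at 5 mg/kg in saline or water (5 mL/kg). Blood taken from the subclavian vein at 0.5, 1, 2, 4, 6 and 8 h; plasma separated by centrifugation, stored at -20 °C, and drug levels measured by LC-MS/MS. Values are mean ± SD (n = 3) or the average of two experiments.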

[4] = target: Beta-1 adrenergic receptor (Homo sapiens, UniProt P08588); experiment: Intrinsic activity at recombinant human beta1 adrenergic receptor assessed as accumulation of cyclic AMP after 30 mins relative to isoproterenol; details: 0.5 h
Sequence of Beta-1 adrenergic receptor (P08588 whole entry): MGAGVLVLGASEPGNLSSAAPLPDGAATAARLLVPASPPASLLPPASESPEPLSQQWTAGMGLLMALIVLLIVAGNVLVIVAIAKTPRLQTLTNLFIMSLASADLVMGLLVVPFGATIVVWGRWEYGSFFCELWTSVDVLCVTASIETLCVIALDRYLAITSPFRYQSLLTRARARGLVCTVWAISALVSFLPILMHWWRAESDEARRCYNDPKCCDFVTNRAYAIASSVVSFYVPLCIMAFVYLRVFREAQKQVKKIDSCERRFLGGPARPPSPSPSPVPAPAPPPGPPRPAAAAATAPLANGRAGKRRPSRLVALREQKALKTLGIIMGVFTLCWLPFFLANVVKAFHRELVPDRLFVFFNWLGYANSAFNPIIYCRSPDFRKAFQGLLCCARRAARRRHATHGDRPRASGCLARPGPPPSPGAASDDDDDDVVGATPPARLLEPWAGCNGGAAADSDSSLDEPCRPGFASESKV

Sequence of Beta-2 adrenergic receptor (P07550 whole entry): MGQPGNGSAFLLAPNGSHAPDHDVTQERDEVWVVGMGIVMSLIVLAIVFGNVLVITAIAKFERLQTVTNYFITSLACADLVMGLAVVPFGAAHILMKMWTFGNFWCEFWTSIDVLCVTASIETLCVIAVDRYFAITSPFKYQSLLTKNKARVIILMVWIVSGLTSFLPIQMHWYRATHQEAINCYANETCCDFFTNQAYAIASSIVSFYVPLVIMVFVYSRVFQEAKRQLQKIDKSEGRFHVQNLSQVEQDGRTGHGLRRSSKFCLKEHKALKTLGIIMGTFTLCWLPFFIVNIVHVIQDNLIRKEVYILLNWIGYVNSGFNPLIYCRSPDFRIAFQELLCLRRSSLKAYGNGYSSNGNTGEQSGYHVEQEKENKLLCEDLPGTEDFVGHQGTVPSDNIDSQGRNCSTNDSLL

`Cc1n[nH]c2cc(OCCNC[C@H](O)c3cccc(NS(=O)(=O)C4CCC4)c3)ccc12` showed an EC50 [1] greater than 10 µM, an Activity [2] of 0.9% and an AUC [3] of 312 ng·h/mL. The Intrinsic activity [4] was 4%.
